Published values of several laboratories.
Each line is one published result; the experiments were not run side by side.
Target: Tyrosine-protein kinase Blk (BLK, Homo sapiens, UniProt P51451)

SMILES	observed	method	tested at	remaining binding
Cc1c(C(=O)O)cc(-c2ccc(C3CCNCC3)cc2)c2ccc(-c3ccc(C(F)(F)F)cc3)cc12	cell-free assay	competition with immobilised ligand	1 µM	100%
O=C(NCCCN1CCOCC1)c1ccc(Nc2nccc(-c3cc4ccccc4s3)n2)cc1	binding	competition with immobilised ligand	1 µM	100%
CN([C@@H]1CCc2c(CC(=O)O)c3cc(S(C)(=O)=O)ccc3n2C1)S(=O)(=O)c1ccc(F)cc1	cell-free assay	competition with immobilised ligand	1 µM	99%
CN(C)c1nccc(-c2cnn3ncccc23)n1	binding		1 µM	100%
O=C(NCC1CCOCC1)c1n[nH]cc1NC(=O)c1c(F)cccc1F	binding	competition with immobilised ligand	1 µM	100%
C[C@@H]1CCN(c2nccc(-c3cnn4ncccc34)n2)C1	binding		1 µM	100%
COc1cc(-c2cn(C3CCc4ccccc4N(CC(F)(F)F)C3=O)nn2)ccc1-n1ccc(C)n1 (stereo not shown)	cell-free assay	competition with immobilised ligand	1 µM	100%
O=C(NCCCN1CCOCC1)c1ccc(Nc2ncc(Cl)c(-c3ccc(Cl)s3)n2)cc1	binding	competition with immobilised ligand	1 µM	100%
O=C(N1CCS(=O)(=O)CC1)N1C[C@H](c2ccc(OC(F)(F)F)cc2)C[C@H](c2nc(C3CC3)no2)C1	cell-free assay	competition with immobilised ligand	1 µM	100%
CN(CCCC(F)(F)F)c1nccc(-c2cnn3ncccc23)n1	binding		1 µM	91%
FC(F)(F)c1ccc2c(c1)nc(-c1cccnc1)n2C1CC1	cell-free assay	competition with immobilised ligand	1 µM	96%
Nc1ncc2c(n1)-c1c([nH]c3ccc(C#CC4CC4)cc13)CCCC2	binding	competition with immobilised ligand	1 µM	100%
CN(C)c1ncc(F)c(-c2cnn3ncccc23)n1	binding		1 µM	90%
C=CC(=O)N1CCC(C(=O)NCC(=O)N2CCN(c3nc(-c4cnc(N)nc4C(F)F)nc(N4CCOCC4)n3)CC2)CC1	binding	competition with immobilised ligand	1 µM	100%
CN(c1nccc(-c2cnn3ncccc23)n1)C1CC1	binding		1 µM	100%
COc1cnc(Nc2cccc(S(N)(=O)=O)c2)nc1N1CCN(c2ccccc2)C(=O)C1	binding	competition with immobilised ligand	1 µM	100%
O=C(c1ccc(Nc2ncc(Cl)c(-c3ccc(Cl)s3)n2)cc1)N1CCC(N2CCCC2)CC1	binding	competition with immobilised ligand	1 µM	100%
CO[C@@H](C)c1c(Nc2ccc([C@@H](N(C)C(=O)C3CCS(=O)(=O)CC3)C(F)(F)F)cc2)cnc2cc(Cl)nn12	cell-free assay	competition with immobilised ligand	1 µM	56%
N[C@@H]1CCN(c2nccc(-c3cnn4ncccc34)n2)C1	binding		1 µM	97%
Cn1nc(C(F)(F)F)cc1-c1cnc(N2CCc3cc(S(=O)(=O)Nc4c(F)cc(Cl)cc4F)cc(N4CCCC4=O)c32)nc1	cell-free assay	competition with immobilised ligand	1 µM	100%
Cc1cnn2ncc(-c3ccnc(N(C)C)n3)c2c1	binding		1 µM	28%
FC(F)(F)Oc1cccc(-c2cnc3ccc(-c4ccncc4)nn23)c1	cell-free assay	competition with immobilised ligand	5 µM	51%
